The test system of test [1] is Mus musculus. In words: Central nervous system activity in mouse assessed as fighting at 10 mg/kg, po. It counts as functional, organism-based. Also noted: dose 10 mg/kg.
Test [2] has as its system Mus musculus. Description: […] activity in mouse assessed as protection against audiogenic seizure up to 30 mg/kg, po. Also noted: dose 30 mg/kg. Type of test: functional, organism-based.
The subject of test [3] is Rattus norvegicus. In words: Antidepressant activity in rat assessed as motor activity at 5 mg/kg, po. It counts as functional, organism-based. Set-up: dose 5 mg/kg.
For test [4], the system named is Rattus norvegicus. Description: Antihypertensive activity in po dosed rat assessed as reduction of blood pressure. Type of test: functional, organism-based. The essentials:
(§1)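 Cardiovascular screen in hypertensive rats. Compounds were given orally and blood pressure was measured after dosing, with readings taken at 3 h and over 24 h. Activity is expressed as percent decrease in blood pressure.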

Test [5] relates to Rattus norvegicus. Description: Antihypertensive activity in rat assessed as reduction of blood pressure at 10 mg/kg, po after 3 hrs. Type of test: functional. Also noted: scale not given: the % may be the effect or the level left. The method, boiled down: as §1
For test [6], the system named is Rattus norvegicus. Description: Antihypertensive activity in rat assessed as reduction of blood pressure at 10 mg/kg, po after 24 hrs. Set-up: scale not given: the % may be the effect or the level left. It counts as functional. The method, boiled down: as §1
In test [7] the test system is Rattus norvegicus. In words: Antihypertensive activity in rat assessed as reduction of blood pressure at 0.1 mg/kg, po. It counts as functional. Also noted: scale not given: the % may be the effect or the level left. The method, boiled down: as §1

Molecules are shown by their SMILES. Active and inactive are the calls of the source. The rule behind the calls is not given here.

For the molecule `CCCCCC1Cc2c(cc3c(c2O)C2=C(CCC(C)C2)C(C)(C)O3)C1C` (stereo not given), the outcome in the test with Mus musculus [1], in the test on Mus musculus [2], in the test with Rattus norvegicus [3] and in the test on Rattus norvegicus [4] was inactive.

`CCCCCC1Cc2c(cc(O)c3c2OC(C)(C)C2=C3CC(C)CC2)C1C` (stereo not given): the outcome in the test with Mus musculus [1], in the test with Mus musculus [2] and in the test on Rattus norvegicus [3] was inactive. Further, the Activity in the test with Rattus norvegicus [5] was determined as 6%.

As for `CCCCCC(C)C(C)c1cc(O)c2c(c1)OC(C)(C)C1=C2CC(C)CC1` (stereo not given), the Activity with Rattus norvegicus [6] is 38%; in the test on Rattus norvegicus [7], 8%.

The record behind these values is ChEMBL document CHEMBL3272284, “Drugs derived from cannabinoids. 6. Synthesis of cyclic analogues of dimethylheptylpyran” (1976).
